CRFBP-R2 agonist – CRF-BP/CRF-R2 complex agonism | hit rate 0.46% among 350,000 | HEK293 CRF-R2/CRF-BP, calcium dye fluorescence (FLIPR); percent of saturating CRF peptide response | AID 588473 | activation, % at 13.2 µM;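 active = activation of at least 50%, plus an integration ratio under a set limit after plate pattern correction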;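 note: plate controls were neutral control wells without compound for no effect and CRF at EC100 for full effect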
DDE Tn6 FP inh – inhibitors of Tn6 peptide binding to human fibrin DD(E); P02675; Fibrin DD(E) TRITC-Tn6 fluorescence polarization displacement; inhibition, % at 8.3 µM; hit rate 0.21% among 370,000;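 active = inhibition above a per-campaign cutoff: mean of compounds within control limits plus 3 SD, cut at about 15% in these data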;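 note: 0% = median of all compound wells on the plate and 100% = blocking peptide control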
Target sequence (P02675 whole entry, looked up): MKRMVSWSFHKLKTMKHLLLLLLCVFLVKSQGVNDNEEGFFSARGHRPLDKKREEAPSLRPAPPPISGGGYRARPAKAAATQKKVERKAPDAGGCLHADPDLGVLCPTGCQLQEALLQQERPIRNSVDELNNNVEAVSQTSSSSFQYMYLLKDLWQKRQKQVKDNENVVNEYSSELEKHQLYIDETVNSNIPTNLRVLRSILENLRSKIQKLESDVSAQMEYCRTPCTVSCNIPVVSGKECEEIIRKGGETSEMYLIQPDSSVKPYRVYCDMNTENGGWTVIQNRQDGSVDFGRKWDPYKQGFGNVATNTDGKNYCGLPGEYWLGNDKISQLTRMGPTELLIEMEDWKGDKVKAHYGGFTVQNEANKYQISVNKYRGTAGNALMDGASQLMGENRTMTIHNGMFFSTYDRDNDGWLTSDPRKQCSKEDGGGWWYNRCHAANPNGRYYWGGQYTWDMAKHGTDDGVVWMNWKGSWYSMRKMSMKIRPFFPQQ
Cardiac RTF inh – cardiac RTF calcium desensitization. AID 493244. hit rate 0.12% among 340,000. P19429+P45379. IANBD-labeled cardiac RTF, Ca2+ fluorescence. inhibition, % at 7.15 µM;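 active = inhibition above the mean inhibition of all tested compounds plus 3 SD, cut at about 17% in these data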;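 note: assay run at fixed EC70 calcium of 1.6 mM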
cardiac RTF act – increases calcium sensitivity of human cardiac regulated thin filaments; IANBD-labeled TnC RTF fluorescence at EC20 calcium; 0% EC20 calcium, 100% full calcium; hit rate 0.24% among 340,000; AID 493008; activation, % at 7.2 µM;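 active = activation above the mean over all tested compounds plus 3 SD, cut at about 30% in these data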;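 note: rise in fluorescence read as greater calcium sensitivity of cardiac thin filaments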
CRFR2-BP antag – CRF-BP/CRF-R2 complex antagonism. HEK293 CRF-R2/CRF-BP, CRF-induced calcium fluorescence. inhibition, % at 11.8 µM. hit rate 0.59% among 350,000. AID 588475;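 active = inhibition of the ligand-induced calcium signal above about 50% at the single tested concentration, limit read from the data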
Tn7 DDE FP – DD(E)-Tn7 binding inhibition, primary FP screen | FP displacement of FITC-Tn7 peptide from fibrin DD(E); 0% = median of compound wells per plate | inhibition, % at 8.3 µM | hit rate 0.13% among 370,000;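 active = inhibition above the mean of compounds falling within the control limits plus 3 SD of them, cut at about 14% in these data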;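 note: 0% = plate median of compound wells and 100% = 10 µM Aha-Tn7 peptide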
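Assay system: human fibrin DD(E). Input: DD(E) 2 µM final. Medium: Tris buffer with calcium and detergent, pH 7.8. Compound dosing: single point at 8.3 µM. Timing: 10 min plus 3 h, room temperature. Technique: fluorescence polarization of the labelled Tn7 tracer. Read-out: percent inhibition. Replicates: singlicate testing.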
Numbers without * were called inactive; . = no result shown. Shown are actives, neighbours in structure and some others; about 1.4% of the full set was active somewhere.

SMILES	CRFBP-R2 agonist	DDE Tn6 FP inh	Cardiac RTF inh	cardiac RTF act	CRFR2-BP antag	Tn7 DDE FP
CSc1nnc(-c2sc(-c3ccccc3)nc2C)n1C	0.1	4.2	4.6	-1.6	55.3*	-7.4
Cc1ccc(S(=O)(=O)Nc2cc(C(=O)Nc3cc(C)cc(C)c3)ccc2Cl)cc1	-2.1	-7.7	-6.0	-3.9	55.2*	1.2
COC[C@H]1CCCN1c1cccc2c1S(=O)(=O)N1CC[C@@H](C1)O2	.	0.2	.	.	.	-3.3
COc1ccc(C(=O)Nc2ccnn2C2CCN(C(=O)CCC(F)(F)F)CC2)cc1	-0.8	0.8	-4.0	-0.5	-3.6	3.2
CCCCCCCCN1C(=O)[C@@H](CC(=O)NCc2cccc3ccccc23)C[C@@]2(C(=O)OC)C1=C[C@H](C(C)C)O[C@@H]2C1CC1	.	6.3	.	.	.	-6.1
O=C(c1ccc(F)cc1F)N1CCC(Oc2cccnc2)CC1	.	-4.5	.	.	.	0.2
COCCCNC(=O)c1oc(=O)c2ccccc2c1-c1ccc(C)cc1	.	-2.4	.	.	.	4.6
COC(=O)[C@]12C[C@H](CC(=O)N3CCOCC3)C(=O)N(CCc3ccc(OC)c(OC)c3)C1=C[C@H](C(C)C)O[C@@H]2C1CC1	.	-2.8	.	.	.	-0.5
Cc1ccc(S(=O)(=O)/N=C2\C=C(Nc3cccc(C(=O)O)c3)C(=O)c3ccccc32)c(C)c1	-0.5	-2.3	9.3	-6.2	66.0*	3.0
Cc1ccc(N=Nc2[nH]c3ccccc3c2O)cc1	1.1	2.5	-46.9	36.2*	-1.6	-5.2
COC(=O)c1cc(-c2ccc(-c3ccccc3)c(F)c2)c(=O)n2c1CCC2	.	-1.0	.	.	.	5.0
Cc1cccc(Oc2ccc(NC(=O)c3ccccc3C(=O)O)cc2)c1C	81.0*	2.5	3.5	-1.2	19.1	-11.0
COC(=O)c1cc(-c2cc(F)cc(OC)c2)c(=O)n2c1CCC2	.	6.9	.	.	.	-0.7
CCC(=O)c1ccc(OCC(=O)Nc2cccc(S(=O)(=O)N(C)c3ccccc3)c2)cc1	1.0	-7.0	-0.5	1.6	2.5	-3.1
O=C(c1ccc(Cl)c(S(=O)(=O)Nc2ccccc2C(=O)N2CCc3ccccc3C2)c1)N1CCc2ccccc2C1	-0.3	-0.4	8.7	4.1	53.8*	-0.2
O=S(=O)(NCc1ccccc1)c1ccccc1NCCc1ccccc1	1.1	3.2	1.8	-7.9	109.8*	7.5
CN(C)c1ccc(C=NN2C(=O)CSC2=S)c(Cl)c1	50.2*	-9.2	.	.	39.8	-10.7
Cc1cc(C)c2cc(C#N)c(NCCCN)nc2c1	.	-2.9	.	.	.	3.3
S=c1[nH]nc(-c2n[nH]c3c2CCC3)n1N=Cc1cccs1	.	11.6	.	.	.	-2.9
CC(C)CN1C(=O)C[C@@]2(C(=O)N(C)c3ccc(NS(=O)(=O)C4CC4)cc32)C1c1ccccc1 (stereo not given in full)	.	-0.5	.	.	.	-0.8
CC1(C)Cc2c(sc3c2c(=O)n(Cc2ccccc2)c2nncn32)CO1	-1.1	.	2.0	2.4	5.7	.
O=C(c1ccc(Cl)c(S(=O)(=O)N2CCc3ccccc3C2)c1)N1CCN(c2ccccc2)CC1	-1.4	1.4	9.1	-4.1	5.2	-5.8
Cc1ccc(-n2c(Cc3cccs3)nnc2SCC(=O)Nc2cccc3ccccc23)cc1	.	-10.9	.	.	.	-6.2
CC(NC(=O)c1cc2ccccn2n1)c1ccccc1 (stereo not given)	.	-1.1	.	.	.	2.2
N=c1c(S(=O)(=O)c2ccccc2)cc2c(=O)n3ccccc3nc2n1Cc1ccco1	88.6*	-4.3	-12.5	-0.3	6.6	4.0
SMILES	CRFBP-R2 agonist	DDE Tn6 FP inh	Cardiac RTF inh	cardiac RTF act	CRFR2-BP antag	Tn7 DDE FP
O=C(NCc1ccco1)c1cccc2c1C(=O)c1ccc(N3CCC(Cc4ccccc4)CC3)cc1S2(=O)=O	62.1*	.	-196.8	117.3*	-14.2	.
C=CCCC(=O)N1CCC(n2nccc2NC(=O)c2ccc(OC)cc2)CC1	0.4	4.1	-4.5	-8.4	66.3*	-0.7
Cc1onc(-c2c(F)cccc2Cl)c1C(=O)N1CCN(c2ncc(Br)cn2)CC1	0.4	-8.5	4.5	-1.0	73.8*	1.5
COc1ccc(N=C(N)SCc2ccccn2)cc1	61.9*	-3.1	-20.9	-6.2	-25.8	-5.9
CN1CCCc2cc3c(C(F)(F)F)cc(=O)oc3nc21	211.6*	5.9	-58.5	37.7*	-92.5	10.8
COc1cccc(CNC(=O)C2CCC(=O)N(CC3CCCCC3)C2)c1OC (stereo not given)	3.3	5.0	-6.0	1.3	91.9*	0.3
CNC(=O)c1sc(N2N=C3/C(=C/c4ccccc4)CCCC3C2c2ccccc2)nc1C (stereo not given)	64.4*	.	-2.3	3.4	-56.3	.
CC(=O)C1(O)CCC2C3CC(C)C4=CC(=O)C=CC4(C)C3(F)C(O)CC21C (stereo not given)	4.8	-2.2	0.9	-5.0	78.9*	1.1
COc1cccc(N2CCN(CC(=O)NCc3cccc(OC)c3OC)CC2)c1	.	-3.4	.	.	.	3.6
CN(/N=C/c1ccc(N(C)C)cc1)C1=NS(=O)(=O)c2ccccc21	21.8	1.5	-11.9	61.4*	-9.2	2.4
C=CCn1c(Oc2ccccc2)nc2c1c(=O)n(C)c(=O)n2C	105.8*	-4.9	-11.3	3.3	-166.5	-3.3
Fc1ccc(Br)cc1C1C=C(c2ccc(Br)s2)Nc2ncnn21 (stereo not given)	28.6	.	-69.3	72.9*	1.4	.
Nc1c(C(=O)NCc2cccnc2)sc(=S)n1-c1ccccc1	-0.2	-8.6	-4.9	0.2	-20.1	-5.2
CCCNS(=O)(=O)c1cccc(C(=O)NC2CCCc3ccccc32)c1 (stereo not given)	-1.1	-0.8	-7.3	-1.6	51.9*	-3.4
Cc1ccc(S(=O)(=O)Nc2ccccc2C(=O)Nc2nc(-c3ccc(F)cc3)cs2)cc1	21.6	-13.0	-4.3	-11.0	77.4*	-8.4
COc1cc(OC)cc(N(C(=O)CNC(=O)c2cccs2)C(C(=O)NCC2CCCO2)c2ccc(OC)c(OC)c2)c1 (stereo not given)	53.4*	-2.2	-3.3	-3.5	-68.1	-3.2
Cn1nnnc1SCc1nnc(-c2ccccc2Br)o1	2.1	6.0	-6.3	0.3	-10.8	0.1
O=C(Nc1cccc(O)c1)c1ccc(NC(=O)c2cccs2)cc1	-1.1	-7.4	0.9	-2.4	68.0*	6.2
COc1ccc(-n2nnnc2C2c3ccccc3C(=O)N2C2CCN(Cc3ccccc3)CC2)cc1 (stereo not given)	.	12.2	.	.	.	4.7
CC(=O)C1=CCC(c2ccc(F)cc2)N(S(=O)(=O)c2ccc(C)cc2)C1 (stereo not given)	.	2.7	.	.	.	12.4
CCN(CC)C(=O)CC[C@@H]1CC[C@]2(CCCN(Cc3ccncc3)C2)O1	.	0.4	.	.	.	6.7
COC(=O)c1cc(C(c2ccccc2O)C2CCC(C)(C)O2)n2ccccc12 (stereo not given)	.	-2.4	.	.	.	0.4
